Series [1] in a line: Clearance in mouse liver microsomes. The class given is ADME, Microsome. (In general: Microsomes from liver hold many membrane-bound enzymes, among them those of drug oxidation.)
Series [2] in a line: Clearance in human liver microsomes. It counts as ADME, Microsome.
Series [3] is described as follows: Unbound fraction in mouse plasma at 2 uM. It counts as ADME, cell-free.
A short description of series [4]: Unbound fraction in human plasma at 2 uM. The class given is ADME, cell-free.
Series [5] has as its target T1, CYP3A4 (Homo sapiens, UniProt P08684). As to the kind of experiment: Inhibition of CYP3A4 (unknown origin) at 10 uM using midazolam substrate relative to control. The class given is ADME. The following applies: probe midazolam. Put shortly: (§1)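 The CYP3A4 assay was run with midazolam or with testosterone as substrate.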
The target of series [6] is T1, CYP3A4. As to the kind of experiment: Inhibition of CYP3A4 (unknown origin) at 10 uM using testosterone substrate relative to control. It counts as ADME. The settings on record: probe testosterone. The method in brief:
as §1

The target of another series is T2, CYP1A2 (Homo sapiens, UniProt P05177).
T2 sequence (P05177 whole entry): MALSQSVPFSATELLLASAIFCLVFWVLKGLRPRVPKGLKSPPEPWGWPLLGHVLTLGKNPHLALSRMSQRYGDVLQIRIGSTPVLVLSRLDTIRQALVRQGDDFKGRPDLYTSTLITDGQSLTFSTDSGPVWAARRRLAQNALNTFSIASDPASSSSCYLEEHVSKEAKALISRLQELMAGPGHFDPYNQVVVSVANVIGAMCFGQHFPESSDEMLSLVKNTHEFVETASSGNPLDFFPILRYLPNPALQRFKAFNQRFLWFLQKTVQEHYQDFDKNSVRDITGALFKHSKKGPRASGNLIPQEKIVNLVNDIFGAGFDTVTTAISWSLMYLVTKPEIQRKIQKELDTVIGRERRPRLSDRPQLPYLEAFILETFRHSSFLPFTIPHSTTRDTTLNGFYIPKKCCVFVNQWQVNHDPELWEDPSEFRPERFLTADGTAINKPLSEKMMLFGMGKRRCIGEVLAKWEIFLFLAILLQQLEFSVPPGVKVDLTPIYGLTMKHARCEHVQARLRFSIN
As to the kind of experiment: Inhibition of CYP1A2 (unknown origin) at 10 uM relative to control. It counts as ADME.

In another series the target is CYP2C9 (Homo sapiens, UniProt P11712). As to the kind of experiment: Inhibition of CYP2C9 (unknown origin) at 10 uM relative to control. The class given is ADME.
CYP2C9, sequence (P11712 whole entry): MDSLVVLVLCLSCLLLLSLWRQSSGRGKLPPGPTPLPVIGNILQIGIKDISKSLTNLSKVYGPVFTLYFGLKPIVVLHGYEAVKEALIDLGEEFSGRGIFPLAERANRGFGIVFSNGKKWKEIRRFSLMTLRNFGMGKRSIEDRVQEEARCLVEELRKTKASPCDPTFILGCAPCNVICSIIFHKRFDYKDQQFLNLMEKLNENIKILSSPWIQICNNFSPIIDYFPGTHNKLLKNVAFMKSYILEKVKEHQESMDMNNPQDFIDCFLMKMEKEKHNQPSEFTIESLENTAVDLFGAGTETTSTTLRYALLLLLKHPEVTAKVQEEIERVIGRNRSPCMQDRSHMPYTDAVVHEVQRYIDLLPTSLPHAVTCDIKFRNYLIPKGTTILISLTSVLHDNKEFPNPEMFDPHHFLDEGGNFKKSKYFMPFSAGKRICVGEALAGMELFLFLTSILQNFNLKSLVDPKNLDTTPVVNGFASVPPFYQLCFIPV
The target in the next series is CYP2D6 (Homo sapiens, UniProt P10635). The experiment in a line: Inhibition of CYP2D6 (unknown origin) at 10 uM relative to control. It counts as ADME.
CYP2D6, sequence (P10635 whole entry): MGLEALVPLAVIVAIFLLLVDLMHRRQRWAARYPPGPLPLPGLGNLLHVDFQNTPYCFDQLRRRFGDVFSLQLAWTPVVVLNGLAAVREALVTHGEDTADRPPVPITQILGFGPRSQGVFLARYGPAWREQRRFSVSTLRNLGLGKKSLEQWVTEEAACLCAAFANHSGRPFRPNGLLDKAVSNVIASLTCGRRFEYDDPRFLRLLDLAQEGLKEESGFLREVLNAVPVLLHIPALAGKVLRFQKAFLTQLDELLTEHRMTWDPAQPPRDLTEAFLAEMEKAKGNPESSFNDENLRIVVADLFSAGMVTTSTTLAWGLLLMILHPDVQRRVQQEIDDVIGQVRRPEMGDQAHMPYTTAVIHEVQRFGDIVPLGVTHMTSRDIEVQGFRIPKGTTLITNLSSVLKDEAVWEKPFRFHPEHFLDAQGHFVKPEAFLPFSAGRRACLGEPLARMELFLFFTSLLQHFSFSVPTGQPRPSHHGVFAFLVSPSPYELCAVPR
The target of another series is CYP2C19 (Homo sapiens, UniProt P33261). As to the kind of experiment: Inhibition of CYP2C19 (unknown origin) at 10 uM relative to control. It counts as ADME.
CYP2C19, sequence (P33261 whole entry): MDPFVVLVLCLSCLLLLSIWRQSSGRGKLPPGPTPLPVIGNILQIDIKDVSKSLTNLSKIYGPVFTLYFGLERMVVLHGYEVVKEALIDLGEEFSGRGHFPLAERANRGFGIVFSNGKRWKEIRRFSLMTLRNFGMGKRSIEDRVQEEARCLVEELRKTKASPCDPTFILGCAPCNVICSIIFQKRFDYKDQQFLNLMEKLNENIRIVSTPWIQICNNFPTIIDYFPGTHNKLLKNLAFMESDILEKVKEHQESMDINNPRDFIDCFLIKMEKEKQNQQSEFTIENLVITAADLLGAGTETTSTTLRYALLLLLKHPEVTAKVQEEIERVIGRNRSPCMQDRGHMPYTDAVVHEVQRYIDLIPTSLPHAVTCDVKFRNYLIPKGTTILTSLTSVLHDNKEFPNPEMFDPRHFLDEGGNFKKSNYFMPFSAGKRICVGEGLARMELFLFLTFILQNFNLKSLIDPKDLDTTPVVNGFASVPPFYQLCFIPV
The target in the next series is T3, CYP2C8 (Homo sapiens, UniProt P10632).
T3 sequence (P10632 whole entry): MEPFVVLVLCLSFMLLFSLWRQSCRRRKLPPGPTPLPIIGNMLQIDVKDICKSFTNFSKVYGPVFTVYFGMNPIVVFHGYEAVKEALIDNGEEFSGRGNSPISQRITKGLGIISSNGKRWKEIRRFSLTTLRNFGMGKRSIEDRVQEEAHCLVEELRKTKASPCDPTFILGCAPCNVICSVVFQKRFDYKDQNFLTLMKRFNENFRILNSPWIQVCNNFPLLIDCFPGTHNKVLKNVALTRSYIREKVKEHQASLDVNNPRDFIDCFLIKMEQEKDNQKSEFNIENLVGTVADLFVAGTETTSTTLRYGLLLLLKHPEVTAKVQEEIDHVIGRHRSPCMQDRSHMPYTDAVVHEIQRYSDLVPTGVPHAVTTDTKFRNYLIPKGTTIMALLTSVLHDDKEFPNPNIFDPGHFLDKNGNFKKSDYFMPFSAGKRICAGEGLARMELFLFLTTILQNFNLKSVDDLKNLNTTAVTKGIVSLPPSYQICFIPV
As to the kind of experiment: Inhibition of CYP2C8 (unknown origin) at 10 uM relative to control. The class given is ADME.

A further series concerns the target T4, CYP2B6 (Homo sapiens, UniProt P20813).
T4 sequence (P20813 whole entry): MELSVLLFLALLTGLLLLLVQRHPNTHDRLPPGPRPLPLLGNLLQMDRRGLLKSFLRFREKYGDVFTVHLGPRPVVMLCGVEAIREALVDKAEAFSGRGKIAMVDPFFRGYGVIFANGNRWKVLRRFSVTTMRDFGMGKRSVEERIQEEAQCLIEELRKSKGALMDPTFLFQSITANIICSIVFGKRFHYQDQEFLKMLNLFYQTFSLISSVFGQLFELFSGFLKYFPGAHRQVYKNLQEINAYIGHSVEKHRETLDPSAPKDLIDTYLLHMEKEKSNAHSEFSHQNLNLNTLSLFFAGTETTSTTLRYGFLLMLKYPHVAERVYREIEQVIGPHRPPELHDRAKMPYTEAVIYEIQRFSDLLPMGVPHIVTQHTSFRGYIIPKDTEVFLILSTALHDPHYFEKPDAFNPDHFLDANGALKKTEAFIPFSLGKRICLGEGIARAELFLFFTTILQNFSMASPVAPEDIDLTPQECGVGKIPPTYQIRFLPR
As to the kind of experiment: Inhibition of CYP2B6 (unknown origin) at 10 uM relative to control. It counts as ADME.

In series [7] the target is Voltage-gated inwardly rectifying potassium channel KCNH2 (Homo sapiens, UniProt Q12809). As to the kind of experiment: Inhibition of human ERG.
Voltage-gated inwardly rectifying potassium channel KCNH2, sequence (Q12809 whole entry): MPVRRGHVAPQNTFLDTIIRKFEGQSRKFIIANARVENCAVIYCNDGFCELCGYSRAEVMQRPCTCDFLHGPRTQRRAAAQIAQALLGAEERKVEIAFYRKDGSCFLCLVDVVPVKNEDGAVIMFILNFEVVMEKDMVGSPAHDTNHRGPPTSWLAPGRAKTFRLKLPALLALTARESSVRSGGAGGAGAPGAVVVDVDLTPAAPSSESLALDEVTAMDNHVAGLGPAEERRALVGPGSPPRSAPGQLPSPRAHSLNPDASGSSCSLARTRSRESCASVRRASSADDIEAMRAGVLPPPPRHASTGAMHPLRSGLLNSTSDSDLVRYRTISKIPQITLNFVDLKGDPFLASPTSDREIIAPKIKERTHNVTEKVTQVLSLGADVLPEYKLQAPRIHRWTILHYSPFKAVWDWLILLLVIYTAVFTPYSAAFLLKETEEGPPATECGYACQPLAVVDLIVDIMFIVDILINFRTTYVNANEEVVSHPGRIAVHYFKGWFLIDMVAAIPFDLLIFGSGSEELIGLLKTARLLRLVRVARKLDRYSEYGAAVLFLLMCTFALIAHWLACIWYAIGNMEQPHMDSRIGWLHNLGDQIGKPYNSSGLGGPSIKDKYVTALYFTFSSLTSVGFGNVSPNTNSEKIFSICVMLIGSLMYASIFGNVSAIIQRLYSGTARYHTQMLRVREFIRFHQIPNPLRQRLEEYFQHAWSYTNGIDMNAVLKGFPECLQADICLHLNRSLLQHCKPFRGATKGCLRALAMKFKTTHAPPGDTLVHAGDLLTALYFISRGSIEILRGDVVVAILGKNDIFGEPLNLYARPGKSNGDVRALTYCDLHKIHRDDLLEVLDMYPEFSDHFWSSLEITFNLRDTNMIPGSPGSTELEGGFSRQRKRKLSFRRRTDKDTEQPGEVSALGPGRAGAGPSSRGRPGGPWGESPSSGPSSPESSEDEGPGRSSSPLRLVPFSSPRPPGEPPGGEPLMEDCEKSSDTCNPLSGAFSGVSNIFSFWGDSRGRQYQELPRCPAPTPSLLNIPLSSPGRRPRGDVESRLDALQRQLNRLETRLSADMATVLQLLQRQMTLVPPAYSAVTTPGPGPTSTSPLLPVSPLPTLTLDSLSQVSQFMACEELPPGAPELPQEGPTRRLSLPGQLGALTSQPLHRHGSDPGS
The target of series [8] is T5, Bromodomain-containing protein 4 (Homo sapiens, UniProt O60885). As to the kind of experiment: Inhibition of BRD4 in poly(I:C)-stimulated human SAECs TLR3-inducible CIG5 gene expression at 10 uM pre-incubated for 24 hrs before poly(I:C) stimulation for 4 hrs by qRT-PCR analysis relative to control. For orientation: In qPCR the cycle at which signal appears reflects the starting amount.

Series [9] has as its target T5, Bromodomain-containing protein 4. The experiment in a line: Inhibition of BRD4 in poly(I:C)-stimulated human SAECs TLR3-inducible IL-6 gene expression at 10 uM pre-incubated for 24 hrs before poly(I:C) stimulation for 4 hrs by qRT-PCR analysis relative to control.
The target is the same in series [10]. The experiment in a line: Inhibition of BRD4 in poly(I:C)-stimulated human SAECs TLR3-inducible IL-6 gene expression pre-incubated for 24 hrs before poly(I:C) stimulation for 4 hrs by qRT-PCR analysis.
Series [11] has the same target. The experiment in a line: Binding affinity to recombinant BRD4 BD2 (unknown origin) incubated for 1 hr by TR-FRET assay.

Here are results for two molecules from ChEMBL document CHEMBL4402595, “Discovery of Orally Bioavailable Chromone Derivatives as Potent and Selective BRD4 Inhibitors: Scaffold Hopping, Optimization, and Pharmacological Evaluation” (J Med Chem, 2020).

The structures appear in SMILES notation.

T1 sequence (P08684 whole entry): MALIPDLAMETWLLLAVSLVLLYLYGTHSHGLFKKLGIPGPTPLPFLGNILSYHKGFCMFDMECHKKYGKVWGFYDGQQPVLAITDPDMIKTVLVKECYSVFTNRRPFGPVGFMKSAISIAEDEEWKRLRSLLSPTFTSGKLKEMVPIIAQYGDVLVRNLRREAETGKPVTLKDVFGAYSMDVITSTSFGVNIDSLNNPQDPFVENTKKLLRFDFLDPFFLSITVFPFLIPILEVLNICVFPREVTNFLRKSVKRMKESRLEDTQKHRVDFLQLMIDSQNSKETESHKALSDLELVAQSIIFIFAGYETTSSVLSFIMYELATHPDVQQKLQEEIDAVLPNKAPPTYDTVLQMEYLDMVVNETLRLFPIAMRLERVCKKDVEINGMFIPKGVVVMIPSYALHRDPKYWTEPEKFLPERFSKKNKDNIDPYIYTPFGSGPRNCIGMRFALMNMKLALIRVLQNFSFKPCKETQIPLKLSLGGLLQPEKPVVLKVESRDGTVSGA

Regarding `COc1cc(OC)c2c(=O)cc(-c3cc(C)c(OC[C@H](O)CN4CCN(C)CC4)c(C)c3)oc2c1`, the results for the CLH in series [1] and in series [2] were 25 µL/min/mg and 5.6 µL/min/mg, respectively. Further, the Fu turned out to be 12% in [3] and 17% in [4]. Besides, the inhibition at 10 µM came out at 9.5% on CYP3A4 [5]; 8.2% against CYP3A4 [6]; 0% at CYP1A2; 1.9% against CYP2C9; 0% at CYP2D6; 1.7% against CYP2C19. The inhibition at 10 µM against CYP2C8 came to 17%; against CYP2B6, 27%. For the same molecule, in series [7], the IC50 is over 30000 nM.

For the molecule `COc1cc(OC)c2c(=O)cc(-c3cc(C)c(OC[C@H](O)CN4CCCCC4)c(C)c3)oc2c1`, the values for the inhibition in [8] and in [9] were 99% and 100%, respectively. In addition, the IC50 in series [10] worked out at 1100 nM; in [11] it was 684 nM.

One may read the inhibition as the relative decrease from the control value, in per cent. Higher therefore signals a strong effect. By IC50 is commonly meant the point on the concentration scale where inhibition reaches its midpoint.
